Screens (PubChem BioAssay)
Hits are enriched below; roughly 4.3% of the tested compounds scored in any of these assays.
TAAR1 antag: human TAAR1 antagonism. Q96RJ0. CHO RD-HGA16 TAAR1, Fluo-8 calcium fluorescence, antagonist. inhibition, % at 3 µM. hit rate 1.5% among 360,000. AID 624466;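 active = inhibition above a per-plate cutoff, the mean inhibition of test compounds on that plate plus 3 SD, cut at about 49% in these data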;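 note: 0% = DMSO plus EC80 beta-PEA response and 100% = DMSO alone without agonist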
Target sequence (Q96RJ0 whole entry, looked up): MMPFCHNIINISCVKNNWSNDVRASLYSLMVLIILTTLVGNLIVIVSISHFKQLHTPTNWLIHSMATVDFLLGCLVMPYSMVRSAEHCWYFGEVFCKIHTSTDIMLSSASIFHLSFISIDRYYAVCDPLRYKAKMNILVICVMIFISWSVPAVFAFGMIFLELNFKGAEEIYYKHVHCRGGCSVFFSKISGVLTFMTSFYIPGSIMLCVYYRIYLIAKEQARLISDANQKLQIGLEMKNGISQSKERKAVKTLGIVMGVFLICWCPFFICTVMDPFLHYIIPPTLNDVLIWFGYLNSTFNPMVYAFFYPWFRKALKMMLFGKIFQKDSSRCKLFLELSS
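Test system – hTAAR1-expressing CHO RD-HGA16 cells, Gα16-coupled · Reagent – β-PEA at EC80 concentration, post-compound challenge · Compound dosing – 3 µM, single point · Timing – 140 s kinetic read after compound, 140 s after agonist · Detection – Fluo-8 intracellular calcium dye fluorescence, real-time kinetic reads · Control set – DMSO and EC80 PEA controls · Repeats – n of 1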
TAAR1 agonist: human TAAR1 agonism | CHO RD-HGA16 TAAR1, Fluo-8 calcium fluorescence; vehicle wells 0%, saturating PEA agonist 100% | Q96RJ0 | hit rate 0.99% among 360,000 | AID 624467 | activation, % at 3 µM;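 active = activation above the mean activation of all test compounds in the run plus 3 SD, cut at about 38% in these data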
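Test system: RD-HGA16 (CHO) cells co-expressing Gα16 and hTAAR1 / Benchmarks: DMSO vehicle as 0%, PEA at EC100 as 100% / Repeats: no replicates (n 1) / Measure: % activation from peak over basal fluorescence ratio, DMSO-to-PEA scaled / Timing: 17-24 h plating, Fluo-8 75 min 37 °C, 30 min RT / Technique: kinetic Fluo-8 calcium fluorescence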
GalR3 antagonist: blocks the human galanin receptor 3 | O60755 | HEK293 GalR3-CNG cAMP membrane potential fluorescence; galR3 body fused to GalR1 C-terminus | inhibition, % at 3 µM | hit rate 0.44% among 360,000 | AID 651719;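 active = inhibition above the screen-wide average plus 3 SD, cut at about 13% in these data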;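 note: forskolin and galanin both at EC90 stimulate the cells; cAMP rise reported by CNG channel membrane potential dye signal; 0% = forskolin plus galanin with DMSO and 100% = forskolin alone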
Target sequence (O60755 1-299 limits assumed): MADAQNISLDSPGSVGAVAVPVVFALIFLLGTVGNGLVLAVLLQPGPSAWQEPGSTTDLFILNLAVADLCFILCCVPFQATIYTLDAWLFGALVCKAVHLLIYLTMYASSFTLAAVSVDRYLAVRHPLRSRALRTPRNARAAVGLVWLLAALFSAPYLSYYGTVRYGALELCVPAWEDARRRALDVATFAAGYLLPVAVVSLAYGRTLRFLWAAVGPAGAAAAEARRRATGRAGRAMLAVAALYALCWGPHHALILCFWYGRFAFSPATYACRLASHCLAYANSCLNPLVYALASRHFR
OX1R antag-1: human HCRTR1 antagonism. CHO/OX1R cells, Fluo-8 calcium fluorescence, orexin A. inhibition, % at 5 µM. hit rate 0.43% among 330,000. O43613;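 active = inhibition above its plate's threshold, mean inhibition of all tested compounds on the plate plus 3 SD, cut at about 37% in these data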;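 note: 0% = orexin A challenge wells and 100% = SB-334867-A antagonist wells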
CHO parental Ca: signal in parental CHO cells, OX1R antagonist counter-screen | inhibition, % at 5.6 µM | hit rate 0.63% among 330,000 | parental CHO-K1, ATP-induced calcium, Fluo-8 fluorescence | AID 463079;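 active = inhibition above that plate's mean sample inhibition plus 3 SD, cut at about 26% in these data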;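 note: 0% = ATP-challenged DMSO wells and 100% = DMSO wells without ATP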
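Test system: untransfected parental CHO cell line; also added: ATP stimulus; dosing: 5.6 µM, single dose; signal: calcium-sensitive Fluo-8 fluorescence; measure: percent inhibition of ATP-evoked calcium rise, normalized to controls; benchmarks: low control ATP plus DMSO, high control DMSO only; replication: one well per compound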
OX1R antag-2: antagonists of human orexin 1 receptor (OX1R). OX1R-expressing cells, FRET antagonist read-out. inhibition, % at 6.6 µM. hit rate 1.8% among 330,000; in the data active = inhibition mostly above about 38%, no sharp cut-off; inactive = mostly below about 40%;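 note: 0% = agonist challenge alone and 100% = reference antagonist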
Numbers without * were called inactive; · = no result given.

SMILES | TAAR1 antag | TAAR1 agonist | GalR3 antagonist | OX1R antag-1 | CHO parental Ca | OX1R antag-2
O=C(CSc1nc2ccc(Cl)cc2[nH]1)c1c[nH]c2ccccc12 | 25.9 | 11.7 | -7.7 | -4.2 | -9.2 | 41.3*
OCc1ccccc1Cn1ccnc1 | -18.6 | 1.1 | 0.0 | · | · | ·
CCOC(=O)N1CCN(S(=O)(=O)c2ccc(C)c(C)c2C)CC1 | -16.8 | 1.7 | -0.1 | -18.5 | -29.2 | 5.1
COc1ccc(-c2noc(CCC(=O)N3CCN(c4cccc(C(F)(F)F)c4)CC3)n2)cc1 | 32.3 | 6.5 | -3.8 | -1.0 | -2.3 | 22.4
CN(C)c1ccc(-c2csc(C(O)c3ccc(F)c(F)c3)n2)cc1 (stereo not drawn) | 98.8* | 99.9* | -7.7 | · | · | ·
COc1ccc(C(=O)Nc2ccc(N3CCOCC3)cc2)cc1S(=O)(=O)N1CCOCC1 | -20.0 | 0.8 | -1.7 | · | · | ·
OC(c1cccc(Cl)c1)c1nccc2ccccc12 (stereo not drawn) | -9.2 | 5.2 | -6.5 | -24.1 | -16.5 | 3.9
CCCCCCCCCCCCCCCC[n+]1ccc(C(N)=O)cc1 | 41.0 | 36.3 | -8.4 | 78.4* | 97.6* | 21.4
CC(Oc1ccc(Cl)cc1Cl)c1nc(-c2ccc(NC(=O)c3cccnc3)cc2)no1 (stereo not drawn) | 57.1* | 9.4 | -4.3 | -23.7 | -14.2 | -0.5
O=c1c2ccccc2nc(COc2ccccc2)n1/N=C/c1cn[nH]c1-c1ccccc1 | 55.1* | 8.7 | 1.2 | -17.9 | -18.5 | 27.9
COc1cc(/C=N/NC(=O)C(=O)/C=C2\NC3(CCCC3)Cc3ccccc32)ccc1O | 23.7 | 5.5 | -2.9 | 1.8 | -18.5 | 61.0*
O=C(N/N=C\c1cn(-c2ccccc2)nc1-c1ccccc1)c1ccc2c(c1)OCO2 | 55.2* | 9.9 | -3.9 | -4.6 | -14.7 | 77.1*
CC(=O)c1c(C)[nH]c(C(=O)OCc2ccc([N+](=O)[O-])cc2)c1C | -3.9 | 14.5 | -8.5 | -27.7 | -13.6 | 17.2
CCOc1ccc(NC(=O)Nc2ccc3nsnc3c2)cc1 | 29.3 | 22.4 | -4.9 | 0.9 | 2.0 | 18.1
ClCc1nc2ccccc2c2ccccc12 | -2.1 | 3.4 | -2.6 | -11.2 | -10.1 | 16.9
O=C(c1ccco1)N1CCN(C(c2ccccc2Cl)c2nnnn2Cc2cccs2)CC1 (stereo not drawn) | 59.0* | 27.2 | 2.5 | -9.2 | -10.1 | 21.4
CC(C)CCC(C(=O)NC(C)c1ccccc1)C(=O)NC(C)c1ccccc1 (stereo not drawn) | -4.4 | 3.1 | -8.7 | 14.1 | -22.0 | 42.8*
COc1ccccc1NC(=O)c1cc(-c2cc(OC)c(OC)c(OC)c2)nc2ccccc12 | 18.6 | 2.1 | -9.3 | -2.6 | -6.8 | 27.1
CCN1C(=O)/C(=C2\C=Cc3ccccc3N2CC)SC1=S | -19.7 | 1.2 | -0.7 | -21.0 | -8.0 | 33.5
O=C(CNC(=O)c1ccco1)N=Nc1c(O)[nH]c2ccc([N+](=O)[O-])cc12 | -3.1 | 4.8 | -7.8 | -2.6 | 2.5 | 62.7*
Cn1cc(C(c2ccccn2)c2cn(C)c3ccccc23)c2ccccc21 | -11.0 | 41.1* | -9.0 | -25.7 | -31.8 | 0.7
CCCCN(C(=O)c1ccccc1OCc1ccc(F)cc1)c1c(N)n(CCC)c(=O)[nH]c1=O | -20.8 | 3.4 | -1.9 | 10.9 | -23.1 | 66.0*
COCCCNC(=O)c1ccc2nc3ccccc3c(=O)n2c1 | 6.9 | 3.6 | -7.9 | -22.8 | -13.1 | 34.5
O=C(Nc1ccc(Cl)cn1)c1cccc(F)c1 | -21.1 | 2.5 | -1.4 | -26.6 | -3.9 | 17.8
O=C(Nc1nccs1)c1ccc(COc2c(F)c(F)cc(F)c2F)o1 | 1.0 | 0.1 | -3.1 | -9.8 | -8.2 | 8.0
SMILES | TAAR1 antag | TAAR1 agonist | GalR3 antagonist | OX1R antag-1 | CHO parental Ca | OX1R antag-2
Cc1ccc(S(=O)(=O)NC(=O)NC(C)c2ccc(F)cc2)cc1 (stereo not drawn) | -11.9 | -1.7 | -6.8 | 10.6 | -10.3 | -1.2
O=C(N/N=C/c1cn(-c2ccccc2)nc1-c1ccc(F)cc1)c1ccc2c(c1)OCO2 | 22.0 | 8.4 | -1.4 | -25.5 | 11.7 | 15.9
C[C@@H]1CN(C(=O)OC(C)(C)C)CCN1c1ccc(N2CCS(=O)(=O)CC2)c(C#N)c1 | 16.3 | 11.6 | -7.0 | · | · | ·
CCCCc1c(-c2ccc(OC)cc2)ncn1CCc1ccccc1OC | 50.2* | 23.6 | -5.2 | · | · | ·
C=CC[C@H](CC(=O)NCCO)C(=O)NC[C@H](OC(=O)[C@@H](CC=C)Cc1ccc(F)cc1)c1ccccc1 | 29.3 | 9.3 | 1.7 | -9.1 | -1.4 | 2.7
Clc1cccc(CON/C=N/c2ncnc3sccc23)c1 | 4.1 | 8.2 | 1.6 | 2.4 | -8.6 | 82.2*
CCOc1ccc(N=Nc2c(=O)[nH]n3c(=O)cc(C)[nH]c23)cc1 | -15.0 | 4.5 | -0.9 | -1.8 | -13.2 | 59.1*
COc1ccc(N2CCN(C(=O)COC(=O)c3oc4ccccc4c3C)CC2)cc1 | 51.3* | 25.8 | -7.5 | -9.3 | -21.4 | 13.2
O=C(OC(c1ccccc1)c1nccc2ccccc12)c1cc([N+](=O)[O-])cc([N+](=O)[O-])c1 (stereo not drawn) | -19.8 | 4.1 | -6.0 | -45.3 | -30.3 | 62.2*
CC(=O)c1cc(F)c(N2CCN(C(=O)Cc3ccccc3)CC2)cc1C | 23.6 | 10.7 | 3.2 | 58.5* | 36.3 | 69.7
CN1CCN(C2=Cc3ccccc3Sc3cc(F)c(F)cc32)CC1 | -4.6 | 36.7 | -12.6 | -20.9 | -4.1 | 11.9
COc1ccc(C(=O)Nc2ccc(Cl)c(S(=O)(=O)N3CCOCC3)c2)cc1 | 61.0* | 20.8 | -5.2 | 43.0* | 15.5 | 23.7
COc1ccc(-c2cn(CCN)c(-c3ccncc3)n2)cc1 | -11.9 | 0.8 | -7.0 | -2.2 | -9.9 | 30.1
O=C(NC(=S)NNC(=O)[C@H]1C[C@@H]1c1ccccc1)c1ccc(F)cc1 | 62.7* | 41.0* | -1.8 | -25.7 | -8.6 | 7.3
CC(=O)N(C)c1ccc(OCC(O)Cn2c3ccc(Cl)cc3c3cc(Cl)ccc32)cc1 (stereo not drawn) | 42.2 | 17.2 | -8.4 | 31.1 | 67.4* | 16.8
CSc1ccc(Oc2cccc3c2S(=O)(=O)N(C2CC2)C[C@@H](COCc2ccccc2)O3)cc1C | -9.1 | 2.8 | -5.0 | · | · | ·
COc1ccccc1-c1nc2c(c(SCC(=O)N3CCCCC3)n1)Cc1c(CO)cnc(C)c1O2 | 53.6* | 9.5 | -8.5 | -11.0 | -28.7 | 13.4
CCCCNc1c(-c2ccc(-c3ccc(OC)cc3)c(OC)c2)nc2ccccn12 | 72.5* | 7.1 | -6.6 | 14.0 | 48.5 | 16.1
Cc1cccc(S(=O)C(c2ccccc2)c2ccccc2)c1 (stereo not drawn) | -16.4 | 2.1 | -4.3 | · | · | ·
Cc1ccc(OCC(=O)N2N=C(c3cccnc3)CC2(O)C(F)(F)F)cc1C (stereo not drawn) | 1.4 | 6.2 | -4.7 | -11.9 | -6.9 | 19.8
Cc1cc(O)cc(=O)n1-c1cc(Cl)cc(Cl)c1 | -16.0 | 5.2 | -5.6 | · | · | ·
COC(=O)[C@H](C)[C@@H]1C[C@@]1(C)[C@@H](NC(=O)OCc1ccccc1)c1ccccc1 | 28.9 | 14.2 | -6.5 | -31.8 | -15.7 | 17.0
